According to ChEMBL document CHEMBL4364284, “Design, Synthesis, and Efficacy Testing of Nitroethylene- and 7-Nitrobenzoxadiazol-Based Flavodoxin Inhibitors against Helicobacter pylori Drug-Resistant Clinical Strains and in Helicobacter pylori-Infected Mice” (J Med Chem, 2019):
≈ marks a conversion by molar mass, not a printed value. Calls of active or inactive are those of the source. The rule behind the calls is not given here.

Legend:
[1] = Therapeutic index, ratio of MCC50 for human HeLa cells to MIC for inhibition of flavodoxin in Mnz-resistant Helicobacter pylori NCTC 11637 ATCC 43504 assessed as reduction in bacterial growth; assay type: toxicity; conditions: read-out: TI
How it was run: (§1)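 TI is MCC50/MIC. For MCC50, HeLa cells (30 000/well, DMEM with 10% FBS) were exposed to compound at 25–1000 μM final. Viability by XTT at 450/650 nm; MCC50 is the concentration giving 50% lysis from viability curves. Run twice in triplicate.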

[2] = Toxicity in specific-pathogen-free C57BL/6J mouse assessed as histopathological changes in stomach by measuring necrosis of epithelium at 20 to 40 mg/100g, po […] hematoxylin-eosin staining based assay; assay type: organism-based; conditions: in vivo, 192 h
[3] = target: T1, Flavodoxin (Helicobacter pylori (strain ATCC 700392 / 26695) (Campylobacter pylori)) (UniProt O25776); test: Binding affinity to Helicobacter pylori flavodoxin by isothermal titration calorimetric method
T1 sequence (whole entry): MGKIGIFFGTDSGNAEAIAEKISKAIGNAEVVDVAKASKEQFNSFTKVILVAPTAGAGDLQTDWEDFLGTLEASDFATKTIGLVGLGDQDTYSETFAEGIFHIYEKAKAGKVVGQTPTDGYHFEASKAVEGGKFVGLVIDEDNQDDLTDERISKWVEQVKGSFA

[4] = Toxicity in specific-pathogen-free C57BL/6J mouse assessed as histopathological changes in heart at 10 to 40 mg/100g, po administered daily via gavage for 8 days hematoxylin-eosin staining based assay; assay type: organism-based; conditions: in vivo, 192 h
How it was run: (§2)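 Controls received olive oil with 5% DMSO. Blood by cardiac puncture was analysed for biochemistry on an automatic analyser. Heart, stomach, liver, lung and kidney sections were H&E-stained for histopathology.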

[5] = Toxicity in specific-pathogen-free C57BL/6J mouse assessed as change in biochemical parameters at 10 to 40 mg/100g, po administered daily via gavage for 8 days; assay type: organism-based; conditions: in vivo, 192 h; how it was run: as §2
[6] = Toxicity in specific-pathogen-free C57BL/6J mouse assessed as histopathological changes in lung at 10 to 40 mg/100g, po administered daily via gavage for 8 days hematoxylin-eosin staining based assay; assay type: organism-based; conditions: in vivo, 192 h; how it was run: as §2
[7] = Toxicity in specific-pathogen-free C57BL/6J mouse assessed as weight loss at 40 mg/100g, po administered daily via gavage for 8 days; assay type: organism-based; conditions: in vivo, 192 h
[8] = Toxicity in specific-pathogen-free C57BL/6J mouse assessed as histopathological changes in kidney at 10 to 40 mg/100g, po administered daily via gavage for 8 days hematoxylin-eosin staining based assay; assay type: organism-based; conditions: in vivo, 192 h; how it was run: as §2
[9] = Toxicity in specific-pathogen-free C57BL/6J mouse assessed as histopathological changes in liver at 10 to 40 mg/100g, po administered daily via gavage for 8 days hematoxylin-eosin staining based assay; assay type: organism-based; conditions: in vivo, 192 h; how it was run: as §2
[10] = Toxicity in NMRI mouse infected with Helicobacter pylori SS1 assessed as change in appetite at 0.1 to 10 mg/100g, po administered daily via gavage for 8 days starting from 1 week post-infection; assay type: organism-based; conditions: in vivo
[11] = Toxicity in NMRI mouse assessed as change in body weight at 0.1 to 10 mg/100g, po administered daily via gavage for 8 days; assay type: organism-based; conditions: in vivo, 192 h
Staphylococcus aureus = test: Effect on growth of Staphylococcus aureus ATCC 1228 after 48 hrs by resazurin-dye based microdilution assay; assay type: organism-based
[12] = target: T1, Flavodoxin (Helicobacter pylori (strain ATCC 700392 / 26695) (Campylobacter pylori)); test: Inhibition of flavodoxin in Helicobacter pylori ATCC 700392 26695 assessed as reduction in bacterial growth measured after 48 hrs by resazurin staining-based microdilution method; conditions: Helicobacter pylori 26695
How it was run: (§3)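 Broth microdilution in brain heart infusion with 4% FBS. Inoculum diluted to OD600 0.01. Two-fold dilutions from a DMSO stock cover 64–0.031 μg/mL, with DMSO ≤1% v/v. Incubated 48 h at 37 °C under microaerophilic conditions. MIC is the lowest concentration giving complete growth inhibition, read by resazurin colour change and confirmed by spotting on blood agar. Run twice in triplicate.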

[13] = Toxicity in specific-pathogen-free C57BL/6J mouse assessed as histopathological changes in stomach by measuring hyperplasia at 20 to 40 mg/100g, […] hematoxylin-eosin staining based assay; assay type: organism-based; conditions: in vivo, po, 192 h
[14] = Cytotoxicity against human HeLa cells assessed as reduction in cell viability by XTT assay; assay type: cell-based; conditions: read-out: MCC50
How it was run: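 HeLa cells grown in DMEM with 10% FBS, penicillin and streptomycin at 37 °C, 5% CO2; 30 000 cells/well. XTT viability read at 450 and 650 nm. MCC50 (50% lysis) came from viability-versus-concentration curves. Two experiments, each in triplicate.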

Escherichia coli = test: Effect on growth of Escherichia coli DH5[alpha] after 48 hrs by resazurin-dye based microdilution assay; assay type: organism-based
[15] = target: T1, Flavodoxin (Helicobacter pylori (strain ATCC 700392 / 26695) (Campylobacter pylori)); test: Binding affinity to Helicobacter pylori flavodoxin by thermal upshift assay
[16] = Therapeutic index, ratio of MCC50 for human HeLa cells to MIC for inhibition of flavodoxin in Helicobacter pylori ATCC 700392 26695 assessed as reduction in bacterial growth; assay type: toxicity; conditions: HeLa cells versus Helicobacter pylori ATCC 700392 26695, read-out: TI; how it was run: as §1
[17] = Toxicity in NMRI mouse infected with Helicobacter pylori SS1 assessed as change in body weight at 0.1 to 10 mg/100g, po administered daily via gavage for 8 days starting from 1 week post-infection; assay type: organism-based; conditions: in vivo
Helicobacter pylori = test: Antibacterial activity against Helicobacter pylori SS1 infected in NMRI mouse assessed as reduction in gastric colonization at 1 mg/100g, po administered daily via gavage for 8 days starting from 1 week post-infection and measured 8 days post-last dose; assay type: functional, organism-based
How it was run: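 Female 6-week-old SPF NMRI mice, 7 per condition, infected orogastrically on days 1 and 3 with 100 μL Hp SS1 (5 × 10^8 CFU/mL). From day 8, compound given daily by oral gavage for 8 days in 100 μL of 5–10% DMSO/95–90% olive oil. Sacrificed day 24; stomach homogenate CFU/g counted after 5 days microaerophilic culture at 37 °C. Infected vehicle-treated controls; Mann-Whitney U and unpaired t tests, p ≤ 0.05.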

[18] = Toxicity in specific-pathogen-free C57BL/6J mouse assessed as histopathological changes in stomach by measuring inflammation at 20 to 40 mg/100g, po […] hematoxylin-eosin staining based assay; assay type: organism-based; conditions: in vivo, 192 h
[19] = target: T1, Flavodoxin (Helicobacter pylori (strain ATCC 700392 / 26695) (Campylobacter pylori)); test: Inhibition of flavodoxin in Mnz-resistant Helicobacter pylori NCTC 11637 ATCC 43504 assessed as reduction in bacterial growth measured after 48 hrs by resazurin staining-based microdilution method; conditions: Helicobacter pylori NCTC 11637 = CCUG 17874 = ATCC 43504; how it was run: as §3
[20] = target: T1, Flavodoxin (Helicobacter pylori (strain ATCC 700392 / 26695) (Campylobacter pylori)); test: Inhibition of flavodoxin in Helicobacter pylori SS1 assessed as reduction in bacterial growth measured after 48 hrs by resazurin staining-based microdilution method; how it was run: as §3
[21] = Therapeutic index, ratio of MCC50 for human HeLa cells to MIC for inhibition of flavodoxin in Helicobacter pylori SS1 assessed as reduction in bacterial growth; assay type: toxicity; conditions: HeLa cells versus Helicobacter pylori SS1, read-out: TI; how it was run: as §1
[22] = Toxicity in specific-pathogen-free C57BL/6J mouse assessed as hair loss at 40 mg/100g, po administered daily via gavage for 8 days; assay type: organism-based; conditions: in vivo, 192 h

O=[N+]([O-])/C=C/c1c(F)cc(Cl)cc1F
selectivity ratio [1]: 16 | Activity [2]: Toxic | Activity [3]: Active | Activity [4]: Non-Toxic | Activity [5]: Non-Toxic | Activity [6]: Non-Toxic | Activity [7]: > 20% | Activity [8]: Non-Toxic | Activity [9]: Non-Toxic | Activity [10]: Non-Toxic | Activity [11]: Non-Toxic | Activity (Staphylococcus aureus): Non-Toxic | MIC [12]: 2.3 µM (≈ 0.505 µg/mL) | Activity [13]: Toxic | CC50 [14]: 36 µM | Activity (Escherichia coli): Non-Toxic | Activity [15]: Active | selectivity ratio [16]: 16 | Activity [17]: Non-Toxic | Activity (Helicobacter pylori): Active | Activity [18]: Toxic | MIC [19]: 2.3 µM (≈ 0.505 µg/mL) | MIC [20]: 2.3 µM (≈ 0.505 µg/mL) | selectivity ratio [21]: 16 | Activity [22]: Toxic
